Measured values published in ChEMBL document CHEMBL1122187, “Synthesis and antiviral activity of certain carbamoylpyrrolopyrimidine and pyrazolopyrimidine nucleosides” (1982).

Tests used:
HEp-2 [1] = assay: In vitro antiviral activity against herpes simplex type 1 (HSV-1) virus was determined in human laryngeal epithelioma (HEp-2,H)expressed as virus rating. Toxic level(100 ug/mL); format: functional
How it was run: (§1)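 Cell monolayers (18 h) infected with 320 TCID50 of virus. Compound was added within 15–30 min at half-log dilutions from 1000 to 1 μg/mL. After 72 h at 37 °C in 5% CO2, CPE was scored 0–4 by microscopy. VR = sum of (virus control − treated) scores, halved at partially toxic levels, divided by 10 × test cups per drug level.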

HEp-2 [2] = assay: In vitro antiviral activity against parainfluenza type 3(para 3) virus was determined in human laryngeal epithelioma (HEp-2,H)expressed as virus rating. Toxic level(100 ug/mL); format: functional; how it was run: as §1
HEp-2 [3] = assay: In vitro antiviral activity against vaccinia(VV) virus was determined in human laryngeal epithelioma (HEp-2,H)expressed as virus rating. Toxic level(100 ug/mL); format: functional; how it was run: as §1
Vero [4] = assay: In vitro antiviral activity against vaccinia(VV) virus was determined in african green monkey kidney (vero,V) expressed as virus rating. Toxic level(100 ug/mL); format: functional, Chlorocebus sabaeus; how it was run: as §1
Vero [5] = assay: In vitro antiviral activity against parainfluenza type 3(para 3) virus was determined in african green monkey kidney (vero,V) expressed as virus rating. Toxic level(100 ug/mL); format: functional, Chlorocebus sabaeus; how it was run: as §1
Vero [6] = assay: In vitro antiviral activity against herpes simplex type 1 (HSV-1) virus was determined in african green monkey kidney (vero,V) expressed as virus rating. Toxic level(100 ug/mL); format: functional, Chlorocebus sabaeus; how it was run: as §1
Vero [7] = assay: In vitro antiviral activity against parainfluenza type 3(para 3) virus was determined in african green monkey kidney (vero,V) expressed as virus rating; format: functional, Chlorocebus sabaeus; how it was run: as §1
Vero [8] = assay: In vitro antiviral activity against vaccinia(VV) virus was determined in african green monkey kidney (vero,V) expressed as virus rating; format: functional, Chlorocebus sabaeus; how it was run: as §1
Vero [9] = assay: In vitro antiviral activity against herpes simplex type 1 (HSV-1) virus was determined in african green monkey kidney (vero,V) expressed as virus rating; format: functional, Chlorocebus sabaeus; how it was run: as §1
Vero [10] = assay: Percentage plaque reduction was determined against rift valley fever(RVF) virus in african green monkey kidney (vero,V) at a conc of 100-250 ug/mL. Toxic level(10 ug/mL); format: functional, Chlorocebus sabaeus
Vero [11] = assay: Percentage plaque reduction was determined against rift valley fever(RVF) virus in african green monkey kidney (vero,V) at a conc of 25-100 ug/mL. Toxic level(10 ug/mL); format: functional, Chlorocebus sabaeus
Vero [12] = assay: Percentage plaque reduction was determined against rift valley fever(RVF) virus in african green monkey kidney (vero,V) at a conc of 250-500 ug/mL. Toxic level(10 ug/mL); format: functional, Chlorocebus sabaeus
Vero [13] = assay: Percentage plaque reduction was determined against rift valley fever(RVF) virus in african green monkey kidney (vero,V) at a conc of <25 ug/mL. Toxic level(10 ug/mL); format: functional, Chlorocebus sabaeus
Vero [14] = assay: Percentage plaque reduction was determined against venezuelan equine encephalitis (VEE) virus in african green monkey kidney (vero,V) at a conc of 100-250 ug/mL. Toxic level(10 ug/mL); format: functional, Chlorocebus sabaeus
Vero [15] = assay: Percentage plaque reduction was determined against venezuelan equine encephalitis (VEE) virus in african green monkey kidney (vero,V) at a conc of 25-100 ug/mL. Toxic level(10 ug/mL); format: functional, Chlorocebus sabaeus
Vero [16] = assay: Percentage plaque reduction was determined against Sandfly fever (SF) virus in african green monkey kidney (vero,V) at a conc of 100-250 ug/mL. Toxic level(10 ug/mL); format: functional, Chlorocebus sabaeus
Vero [17] = assay: Percentage plaque reduction was determined against Sandfly fever (SF) virus in african green monkey kidney (vero,V) at a conc of 25-100 ug/mL. Toxic level(10 ug/mL); format: functional, Chlorocebus sabaeus
Vero [18] = assay: Percentage plaque reduction was determined against Sandfly fever (SF) virus in african green monkey kidney (vero,V) at a conc of 250-500 ug/mL. Toxic level(10 ug/mL); format: functional, Chlorocebus sabaeus
Vero [19] = assay: Percentage plaque reduction was determined against Sandfly fever (SF) virus in african green monkey kidney (vero,V) at a conc of <25 ug/mL. Toxic level(10 ug/mL); format: functional, Chlorocebus sabaeus
How it was run: (§2)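 Infected Vero 24-well monolayers: virus adsorbed 1 h at 37 °C, then overlaid with agar holding dilutions of compound and incubated again at 37 °C with CO₂. Plaques were stained with crystal violet and counted. Inhibition was scored as % plaque reduction bands (10-30%, 31-60%, 61-90%), each tied to a drug concentration range.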

Vero [20] = assay: Percentage plaque reduction was determined against pichinde(PICH) virus in african green monkey kidney (vero,V).Toxic level(10 ug/mL); format: functional, Chlorocebus sabaeus; how it was run: as §2
Vero [21] = assay: In vitro antiviral activity against herpes simplex type 1 (HSV-1) virus was determined in african green monkey kidney (vero,V) expressed as virus rating. Toxic level(10 ug/mL); format: functional, Chlorocebus sabaeus; how it was run: as §1
Vero [22] = assay: Percentage plaque reduction was determined against venezuelan equine encephalitis (VEE) virus in african green monkey kidney (vero,V) at a conc of 250-500 ug/mL. Toxic level(10 ug/mL); format: functional, Chlorocebus sabaeus
Vero [23] = assay: Percentage plaque reduction was determined against venezuelan equine encephalitis (VEE) virus in african green monkey kidney (vero,V) at a conc of <25 ug/mL; format: functional, Chlorocebus sabaeus
Vero [24] = assay: Percentage plaque reduction was determined against yellow fever (YF) virus in african green monkey kidney (vero,V).Toxic level(10 ug/mL); format: functional, Chlorocebus sabaeus
Vero [25] = assay: In vitro antiviral activity against vaccinia(VV) virus was determined in african green monkey kidney (vero,V) expressed as virus rating. Toxic level(>1000 ug/mL); format: functional, Chlorocebus sabaeus; how it was run: as §1
Vero [26] = assay: In vitro antiviral activity against herpes simplex type 1 (HSV-1) virus was determined in african green monkey kidney (vero,V) expressed as virus rating. Toxic level(>1000 ug/mL); format: functional, Chlorocebus sabaeus; how it was run: as §1
Vero [27] = assay: In vitro antiviral activity against parainfluenza type 3(para 3) virus was determined in african green monkey kidney (vero,V) expressed as virus rating. Toxic level(>1000 ug/mL); format: functional, Chlorocebus sabaeus; how it was run: as §1
HEp-2 [28] = assay: In vitro antiviral activity against parainfluenza type 3 (para3) virus was determined in human laryngeal epithelioma (HEp-2,H)expressed as virus rating. Toxic level(100 ug/mL); format: functional; how it was run: as §1

What does the source list for `NC(=O)c1ncnc2c([C@@H]3O[C@H](CO)[C@@H](O)[C@H]3O)n[nH]c12`?
Virus rating (HEp-2 [1]): 0; Virus rating (HEp-2 [2]): 0.4; Virus rating (HEp-2 [3]): 0.8; Virus rating (Vero [4]): 0.6; Virus rating (Vero [5]): 0; Virus rating (Vero [6]): 0

Which results are given for `CSc1ncnc2c([C@@H]3O[C@H](CO)[C@@H](O)[C@H]3O)n[nH]c12`?
Virus rating (Vero [7]): 1.3; Virus rating (Vero [8]): 1.4; Virus rating (Vero [9]): 0.8

For `O=C1N=CN=C2C([C@@H]3O[C@H](CO)[C@@H](O)[C@H]3O)=NNC12` (stereo not given in full), which Plaque reduction (Vero [10]) is on record?
Its Plaque reduction is 0%.

What about the Plaque reduction (Vero [11]) of the same compound?
Its Plaque reduction is 0%.

What about the Plaque reduction (Vero [12]) of the same compound?
The Plaque reduction was 0%.

What about the Plaque reduction (Vero [13]) of the same compound?
The Plaque reduction was 0%.

And the Plaque reduction (Vero [14])?
The Plaque reduction was 0%.

And the Plaque reduction (Vero [15])?
Its Plaque reduction is 0%.

And the Plaque reduction (Vero [16])?
The Plaque reduction was 0%.

And the Plaque reduction (Vero [17])?
Its Plaque reduction is 0%.

And the Plaque reduction (Vero [18])?
The Plaque reduction was 0%.

And the Plaque reduction (Vero [19])?
Its Plaque reduction is 0%.

What about the Plaque reduction (Vero [20]) of the same compound?
The Plaque reduction was greater than 90%.

What about the Virus rating (Vero [21]) of the same compound?
Its Virus rating is 0.1.

What about the Plaque reduction (Vero [22]) of the same compound?
The Plaque reduction was 0%.

And the Plaque reduction (Vero [23])?
The Plaque reduction was 0%.

And the Plaque reduction (Vero [24])?
The Plaque reduction was 0%.

Which Virus rating (HEp-2 [1]) does the source give for `CSc1ncnc2c1ccn2[C@@H]1O[C@H](CO)[C@@H](O)[C@H]1O` here?
Its Virus rating is 1.3.

What about the Virus rating (HEp-2 [3]) of the same compound?
Its Virus rating is 1.4.

And the Virus rating (Vero [25])?
The Virus rating was 1.

What about the Virus rating (Vero [26]) of the same compound?
Its Virus rating is 0.5.

What about the Virus rating (Vero [27]) of the same compound?
The Virus rating was 0.9.

And the Virus rating (HEp-2 [28])?
The Virus rating was 1.5.
